Like-named read-outs stand apart in the source and are kept apart here. Marks after values point to notes of the source that are not given here. Values belong to the compound of their own block, whether it stands above or below them.
Assays:
[1] = assay type: in vivo, human; conditions: for time to steady-state PK based on Ctrough: continuous once-daily dosing combined with chemotherapy
Summary of the method: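 Samples were taken predose and 0.5–8 h (24 h per footnote) post-dose with once-daily dosing. AUC0-24, Cmax, tmax and Ctrough were derived using actual times, and predose BLQ values were set to 0. Accumulation ratio was C1D14/C1D1 or C1D21/C1D8 of induction. Steady state was judged from Ctrough across cycles, and consolidation data pooled both regimens (ME or ARA-C).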

plasma 2-HG = assay: Plasma 2-HG pharmacodynamics in patients with newly diagnosed mIDH1/2 AML; assay type: in vivo, human; conditions: for reduction of mean trough plasma 2-HG concentrations (up to): after multiple doses, combined with chemotherapy; for mean reduction in plasma 2-HG concentration: enasidenib started C1D1, by induction C1D14
Summary of the method: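 Plasma was sampled within 30 min predose and at 0.5, 2, 4, 6, 8 (and 24, per footnote) h on induction C1D1/C1D14 and consolidation C1D1; the delayed-start cohort was sampled on C1D8/C1D21. 2-HG was measured by surrogate-analyte (¹³C₅ 2-HG) LC-MS/MS, LLOQ 30 ng/mL, with BLQ set to LLOQ. AUEC0-8, AUEC0-24, BAUEC0-24 and Rtrough used actual times. C1D14 reductions were grouped by best overall response: CR; IR (CRi, CRp, MLFS, PR); NR (SD, PD).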

bone marrow 2-HG = assay: Bone marrow 2-HG pharmacodynamics in patients with newly diagnosed mIDH1/2 AML; assay type: in vivo, human; conditions: after multiple doses; combined with chemotherapy
Summary of the method: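 Bone marrow aspirates from patients on oral ivosidenib or enasidenib once daily plus chemotherapy. 2-HG was quantified by LC-MS/MS using a qualified surrogate analyte method, with ¹³C₅ 2-HG as the surrogate for calibrators and QCs. LLOQ was 10 ng/mL, and BLQ values were set to LLOQ. Percentage reduction from baseline was computed using actual times relative to dosing.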

[2] = cited from earlier work
2-HG [3] = conditions: cited from earlier work; for plasma 2-HG reduction from baseline, maximum / plasma 2-HG reduction from baseline, median: enasidenib 100 mg once daily
[4] = test system: advanced mIDH2 hematologic malignancies; conditions: cited from earlier work
IDH2-R172 = conditions: preclinical and in vitro data; cited from earlier work
[5] = cited from earlier work; remark: listed apart in the source
2-HG [6] = conditions: ivosidenib 500 mg once daily single agent, cited from earlier work
mIDH1 R/R AML = conditions: patients with mIDH1 R/R AML; ivosidenib 500 mg once daily; cited from earlier work
CYP3A4 = conditions: healthy participants; cited from earlier work
[7] = enasidenib 100 mg QD + chemotherapy, Consolidation C1D1
[8] = enasidenib 100 mg QD starting day 1 + chemotherapy, Induction C1D1
[9] = enasidenib 100 mg QD starting day 1 + chemotherapy, Induction C1D14
[10] = enasidenib 100 mg QD starting day 8 + chemotherapy, Induction C1D8
[11] = enasidenib 100 mg QD starting day 8 + chemotherapy, Induction C1D21
[12] = ivosidenib 500 mg QD + chemotherapy, Consolidation C1D1
[13] = ivosidenib 500 mg QD + chemotherapy, Induction C1D14 / induction C1D1
[14] = ivosidenib 500 mg QD + chemotherapy, Induction C1D1
[15] = ivosidenib 500 mg QD + chemotherapy, Induction C1D14

time to steady-state PK based on Ctrough [1]: ≤ 14 days
Racc AUC0-24 (accumulation ratio based on AUC0-24), mean (SD) [1, 7]: 7.93 (4.29); 18
Racc Cmax (accumulation ratio based on Cmax), mean (SD) [1, 7]: 7.15 (4.59); 24
SMILES: CC(C)(O)CNc1nc(Nc2ccnc(C(F)(F)F)c2)nc(-c2cccc(C(F)(F)F)n2)n1 [Enasidenib, enasidenib]
reduction of mean trough plasma 2-HG concentrations (up to) (plasma 2-HG): ≤ 99%
%BAUEC0-24 (percentage reduction of plasma 2-HG based on AUEC0-24), mean (RSD%) (plasma 2-HG; [7]): 80.6 (25.1); 21%
%Rtrough (percentage reduction of plasma 2-HG at the end of a dosing interval), mean (RSD%) (plasma 2-HG; [7]): 77.1 (37.8); 21%
Plasma 2-HG AUEC0-24, mean (RSD%) (plasma 2-HG; [7]): 1800 (116.1); 21 ng • h/mL
%BAUEC0-24 (percentage reduction of plasma 2-HG based on AUEC0-24), mean (RSD%) (plasma 2-HG; [8]): 18.7 (108.0); 57%
%Rtrough (percentage reduction of plasma 2-HG at the end of a dosing interval), mean (RSD%) (plasma 2-HG; [8]): 37.8 (68.2); 57%
%BAUEC0-24 (percentage reduction of plasma 2-HG based on AUEC0-24), mean (RSD%) (plasma 2-HG; [9]): 85.0 (24.7); 45%
%Rtrough (percentage reduction of plasma 2-HG at the end of a dosing interval), mean (RSD%) (plasma 2-HG; [9]): 84.7 (24.6); 45%
Plasma 2-HG AUEC0-24, mean (RSD%) (plasma 2-HG; [9]): 2030 (134.4); 45 ng • h/mL
%BAUEC0-24 (percentage reduction of plasma 2-HG based on AUEC0-24), mean (RSD%) (plasma 2-HG; [10]): 73.9 (28.1); 16%
%Rtrough (percentage reduction of plasma 2-HG at the end of a dosing interval), mean (RSD%) (plasma 2-HG; [10]): 82.8 (18.0); 16%
Plasma 2-HG AUEC0-24, mean (RSD%) (plasma 2-HG; [10]): 3960 (72.5); 16 ng • h/mL
%BAUEC0-24 (percentage reduction of plasma 2-HG based on AUEC0-24), mean (RSD%) (plasma 2-HG; [11]): 83.1 (34.6); 15%
%Rtrough (percentage reduction of plasma 2-HG at the end of a dosing interval), mean (RSD%) (plasma 2-HG; [11]): 82.3 (40.5); 15%
Plasma 2-HG AUEC0-24, mean (RSD%) (plasma 2-HG; [11]): 1670 (130.2); 15 ng • h/mL
mean reduction in plasma 2-HG concentration (plasma 2-HG; patients with IDH2-R140 mutations (n = 41)): 89.3%
mean reduction in plasma 2-HG concentration (plasma 2-HG; patients with IDH2-R172 mutations (n = 14)): 76.9%
arithmetic mean percentage reduction of plasma 2-HG based on BAUEC0-8 (plasma 2-HG; enasidenib starting on induction C1D1, following the first enasidenib dose): 7.1%
reduction in plasma 2-HG AUEC0-8 (plasma 2-HG; enasidenib starting on induction C1D8, at C1D8): 71.6%
median 2-HG reduction (plasma 2-HG; in this study, enasidenib combined with chemotherapy): > 75%
reduction of mean trough bone marrow 2-HG concentrations (up to) (bone marrow 2-HG): up to 99%
terminal half-life ([2]; enasidenib single agent): ≈ 137 hours
time to steady state ([2]; enasidenib single agent): ≤ 29 days
accumulation ([2]; once-daily administration, ref data on file): ≈ 10 fold
plasma 2-HG reduction from baseline, maximum (2-HG [3]; IDH2-R140Q mutations): 99%
plasma 2-HG reduction from baseline, median (2-HG [3]; IDH2-R140Q mutations): 93%
plasma 2-HG reduction from baseline, maximum (2-HG [3]; IDH2-R172K mutations): 94%
plasma 2-HG reduction from baseline, median (2-HG [3]; IDH2-R172K mutations): 28%
median reduction in 2-HG concentrations from baseline (2-HG [3]; enasidenib dose of 100 mg): 90.4%
median reduction in 2-HG concentrations from baseline (2-HG [3]; enasidenib doses of <100 mg): 92.4%
median reduction in 2-HG concentrations from baseline (2-HG [3]; enasidenib doses of >100 mg): 93.1%
ORR ([4]; all patients receiving enasidenib 100 mg once daily): 38.5%
ORR ([4]; enasidenib 100 mg once daily, patients with IDH2-R140 mutations): 35.4%
ORR ([4]; enasidenib 100 mg once daily, patients with IDH2-R172 mutations): 53.3%
potency against IDH2-R172 compared with IDH2-R140 (IDH2-R172): less potent

time to steady-state PK based on Ctrough [1]: ≤ 14 days
Racc AUC0-24 (accumulation ratio based on AUC0-24), mean (SD) [1, 12]: 1.38 (0.83); 24
Racc Cmax (accumulation ratio based on Cmax), mean (SD) [1, 12]: 1.21 (0.69); 30
Racc AUC0-24 (accumulation ratio based on AUC0-24), mean (SD) [1, 13]: 2.35 (1.2); 38
Racc Cmax (accumulation ratio based on Cmax), mean (SD) [1, 13]: 1.69 (0.71); 49
SMILES: N#Cc1ccnc(N2C(=O)CC[C@H]2C(=O)N(c2cncc(F)c2)[C@H](C(=O)NC2CC(F)(F)C2)c2ccccc2Cl)c1 [Ivosidenib, ivosidenib]
reduction of mean trough plasma 2-HG concentrations (up to) (plasma 2-HG): ≤ 99%
%BAUEC0-24 (percentage reduction of plasma 2-HG based on AUEC0-24), mean (RSD%) (plasma 2-HG; [12]): 91.0 (16.9); 28%
%Rtrough (percentage reduction of plasma 2-HG at the end of a dosing interval), mean (RSD%) (plasma 2-HG; [12]): 90.7 (17.2); 28%
Plasma 2-HG AUEC0-24, mean (RSD%) (plasma 2-HG; [12]): 1090 (39.8); 29 ng • h/mL
%BAUEC0-24 (percentage reduction of plasma 2-HG based on AUEC0-24), mean (RSD%) (plasma 2-HG; [14]): 53.0 (30.5); 48^b %
%Rtrough (percentage reduction of plasma 2-HG at the end of a dosing interval), mean (RSD%) (plasma 2-HG; [14]): 80.8 (28.1); 48^b %
%BAUEC0-24 (percentage reduction of plasma 2-HG based on AUEC0-24), mean (RSD%) (plasma 2-HG; [15]): 90.0 (23.8); 46%
%Rtrough (percentage reduction of plasma 2-HG at the end of a dosing interval), mean (RSD%) (plasma 2-HG; [15]): 89.8 (23.9); 46%
Plasma 2-HG AUEC0-24, mean (RSD%) (plasma 2-HG; [15]): 1120 (51.8); 47 ng • h/mL
reduction of mean trough bone marrow 2-HG concentrations (up to) (bone marrow 2-HG): up to 99%
half-life ([5]; ivosidenib 500 mg once daily single agent, after a single dose): 93 h
accumulation ratio ([5]; ivosidenib 500 mg once daily single agent, after multiple doses): ≈ 2 fold
time to steady state based on observed Ctrough ([5]; ivosidenib 500 mg once daily single agent): ≤ 14 days
ivosidenib clearance with concomitant moderate or strong CYP3A4 inhibitors ([5]; patients, phase 1 single-agent study): decreased
patients achieving a ≥90% reduction in plasma 2-HG concentrations (2-HG [6]; after multiple doses): 71%
reduction in bone marrow 2-HG concentrations (2-HG [6]): > 90%
overall response rate (ORR) (mIDH1 R/R AML): 41.6%
AUC parameters when coadministered with itraconazole (CYP3A4): increased
Cmax when coadministered with itraconazole (CYP3A4): unaffected

From publication PMC9303875 (Clinical Pharmacology in Drug Development, 2022)
